High-throughput results: PubChem, Sanford-Burnham Center for Chemical Genomics
Sampled rows, rich in hits. Any-hit rate of the full collection: about 2%.
LMPTP block: blocks human LMPTP phosphatase | recombinant LMPTP-A, OMFP fluorogenic substrate, fluorescence intensity | P24666 | 360,000 compounds, 0.22% hits | inhibition, % at 20 µM;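 active means compounds that cut the enzyme signal by at least half of the control window in the single-dose screen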;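 further: plate controls were DMSO wells with enzyme plus substrate for no effect and substrate without enzyme for full effect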
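Assay system: LMPTP-A enzyme. Input: 0.625 nM LMPTP-A final. Probe or stimulus: 400 µM OMFP. Compound dosing: single 20 µM dose. Schedule: 50 min dark incubation at room temperature. Detection: fluorescence intensity of OMFP turnover product. Read-out: percent inhibition versus substrate-only and uninhibited controls. Benchmarks: no-enzyme low control, uninhibited high control.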
STEP inh: inhibitors of human striatal-enriched phosphatase STEP. recombinant STEP, OMFP fluorogenic substrate, fluorescence. inhibition, % at 20 µM. 360,000 compounds, 0.25% hits;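 active means inhibition at 20 µM, scaled per plate between control wells, above about 37%, limit read from the data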;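 further: 0% = DMSO with enzyme and substrate and 100% = substrate only without enzyme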
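Assay system: isolated STEP enzyme / Timing: 20 min at room temperature, dark / Doses: 20 µM, 1% DMSO / Technique: fluorescence intensity, excitation 480 nm, emission 540 nm / Reagent: fluorogenic phosphatase substrate OMFP at 25 µM final / Measure: percent inhibition scaled to no-enzyme and uninhibited-enzyme controls, plate-pattern corrected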
SUMO1 PPI mod: alters human SUMO1 binding to SIM partners. 360,000 compounds, 0.33% hits. SUMO1 binding to a labelled peptide, TR-FRET, 1 h. inhibition, % at 20 µM. P63165; in the data active means inhibition above about 37%
Target sequence (P63165 whole entry, looked up): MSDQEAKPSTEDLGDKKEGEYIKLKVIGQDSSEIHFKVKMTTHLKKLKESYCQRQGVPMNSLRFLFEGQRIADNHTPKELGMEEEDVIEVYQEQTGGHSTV
Scp-1 inhibitor: inhibitors of human Scp-1 phosphatase | Q9GZU7 | Recombinant Scp1, phosphopeptide, malachite green phosphate absorbance | inhibition, % at 20 µM | 340,000 compounds, 0.88% hits;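 active means inhibition above about 50% at 20 µM, limit read from the data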;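 further: plate controls were DMSO wells with enzyme for no effect and wells lacking enzyme for full effect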
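Assay system: SCP-1 catalytic fragment, aa 76-261 | Buffer or medium: Tris acetate buffer pH 5.5 with MgCl2 and Tween-20 | Compound: One concentration, 20 µM, with 1.0% DMSO | Also added: Phospho 17-mer peptide substrate | Signal: Absorbance at 630 nm | Incubation: 45 min enzyme reaction at room temperature | Measure: % inhibition of SCP-1 phosphate liberation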
CSN inh: blocks human CSN-mediated cullin deneddylation; AID 651999; inhibition, % at 12.5 µM; Purified CSN, SCF-Nedd8-OG deneddylation, fluorescence polarization; 360,000 compounds, 0.38% hits; Q92905;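 active means pattern-corrected inhibition above about 35%, with an unprinted fluorescence ratio check between 0.5 and 1.5, limit read from the data, passing the limit was not always enough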;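 further: 0% = enzyme with substrate and 100% = substrate without enzyme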
Target sequence (Q92905 whole entry, looked up, one chain of several): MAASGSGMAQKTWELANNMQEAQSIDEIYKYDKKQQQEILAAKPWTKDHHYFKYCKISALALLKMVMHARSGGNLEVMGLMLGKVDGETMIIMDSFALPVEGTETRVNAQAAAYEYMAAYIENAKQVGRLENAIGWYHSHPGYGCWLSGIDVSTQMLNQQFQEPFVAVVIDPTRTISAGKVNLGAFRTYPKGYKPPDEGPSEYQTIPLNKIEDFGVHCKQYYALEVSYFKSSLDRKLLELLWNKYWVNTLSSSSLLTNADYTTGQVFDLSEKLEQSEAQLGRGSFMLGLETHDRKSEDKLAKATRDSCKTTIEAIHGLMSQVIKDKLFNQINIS
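Material: human Csn5 produced in HEK293T cells; Input: enzyme 0.24 nM; Reagent: SCFSkp2-Nedd8OG substrate at 10 nM final; Dosing: 12.5 µM compound; Incubation: 90 min reaction at room temperature; Detection: fluorescence polarization of the substrate; Evaluation: % inhibition of substrate cleavage by Csn5; Control set: substrate-only high control, full reaction low control.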
DNMT1 inh: DNMT1 (human) enzyme inhibition; P26358; DNMT1 molecular beacon, Hinp1I cleavage, fluorescence; inhibition (reported as % activation of signal), % at 10 µM; 360,000 compounds, 0.83% hits; in the data active means inhibition above about 50%
Scp-1 conf: confirmation of human Scp-1 phosphatase inhibitors | recombinant SCP-1 catalytic domain, phosphate release, malachite green absorbance | inhibition, % at 20 µM | AID 540281 | shares compounds with Scp-1 inhibitor | 2,500 compounds, 61% hits;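 further: plate controls were DMSO with enzyme for no effect and buffer wells lacking enzyme for full effect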
MG interference: counter-screen for Scp-1 inhibitors: colorimetric interference | Colorimetric interference counterscreen, malachite green absorbance 630 nm | AID 540313 | 2,500 tested, under 10 active | shares compounds with Scp-1 inhibitor | apparent inhibition (interference), % at 20 µM;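 further: compounds added after enzyme reaction finished so only phosphate colour detection is probed; plate controls were DMSO wells with completed Scp-1 reaction for no effect and substrate wells lacking enzyme for full effect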
Scp-1 Tm shift: validation of human Scp-1 inhibitors by thermal shift binding; shares compounds with Scp-1 inhibitor; Recombinant SCP1, Sypro Orange thermal shift Tm; thermal shift relative to vanadate control, % at 40 µM; 1,500 compounds, 25% hits; AID 540329;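 active means substances whose mean melting-temperature shift, as a percentage of the reference inhibitor's shift, reaches about 5.3%, limit read from the data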;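 further: 0% = Tm of DMSO wells and 100% = Tm with sodium orthovanadate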
Starred values were filed as active, the others as inactive.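 How the source made its calls, unless noted: active means inhibition of at least 30% at 20 µM; inactive means the rest.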

For COCc1cc(C)nc(OCC(=O)N/N=C/c2ccc(-c3cc([N+](=O)[O-])ccc3C)o2)c1C#N the results were LMPTP block 2, STEP inh 5, SUMO1 PPI mod -17, Scp-1 inhibitor 3, CSN inh 2 and DNMT1 inh 0.
For O=C(CCCN1C(=O)/C(=C\c2ccccc2)SC1=S)Nc1ccc(O)cc1C(=O)O the results were LMPTP block 1, STEP inh 3, SUMO1 PPI mod -21, Scp-1 inhibitor 7, CSN inh 3 and DNMT1 inh 1.
Screening CCCN(C(=O)c1cc2c(s1)CCC2)c1c(N)n(Cc2ccccc2)c(=O)[nH]c1=O returned LMPTP block 12, STEP inh -1, SUMO1 PPI mod 6, Scp-1 inhibitor 53*, CSN inh 7, DNMT1 inh 53*, Scp-1 conf 46*, MG interference -17 and Scp-1 Tm shift -3.
For Cc1ccc(S(=O)(=O)N2CCOCC2)cc1NC(=O)CSc1nc(N)cc(N)n1 the results were LMPTP block 2, STEP inh 2, SUMO1 PPI mod -1, Scp-1 inhibitor -2, CSN inh -2 and DNMT1 inh 5.
For CC1(C(=O)NS(=O)(=O)c2ccccc2Cl)CCN1C(=O)C/C=C/c1ccccc1 (stereo not drawn) the results were LMPTP block -1, STEP inh 0, SUMO1 PPI mod 8, CSN inh -1 and DNMT1 inh 3.
For O=C(Nc1ccc(Br)cc1)c1ccc2ncsc2c1 the results were LMPTP block 1, STEP inh -2, SUMO1 PPI mod -12, Scp-1 inhibitor 2, CSN inh 5 and DNMT1 inh -5.
Screening C[C@H](CO)N1C[C@H](C)[C@@H](CN(C)S(=O)(=O)c2ccc(F)cc2)Oc2ccc(NC(=O)c3ccncc3)cc2C1=O returned LMPTP block -3, STEP inh -2, SUMO1 PPI mod -5, Scp-1 inhibitor 59*, CSN inh -2, DNMT1 inh 0, Scp-1 conf 7 and MG interference -11.
Screening Cc1cccc(NC(=O)c2ccc([N+](=O)[O-])s2)c1C returned LMPTP block -1, STEP inh -2, SUMO1 PPI mod -22, Scp-1 inhibitor -9, CSN inh -5 and DNMT1 inh -3.
Screening COC(=O)CCC(=O)OC1(C)C(=O)C2=CN(Cc3ccc(OC)cc3)C(c3ccc(OC)cc3)=CC2=C(Br)C1=O (stereo not drawn) returned LMPTP block 4, STEP inh 6, SUMO1 PPI mod -15, Scp-1 inhibitor -8, CSN inh 4 and DNMT1 inh -8.
CN(C(=O)c1cc2c(=O)n3ccccc3nc2n1C)C1CCCCC1 was read as LMPTP block 1, STEP inh 1, SUMO1 PPI mod -24, Scp-1 inhibitor 80*, CSN inh 0, DNMT1 inh 2, Scp-1 conf -17 and MG interference -14.
COc1ccc(NC(=O)c2cccc3cccnc23)cc1S(N)(=O)=O was read as LMPTP block 0, STEP inh -1, SUMO1 PPI mod -25, Scp-1 inhibitor -1, CSN inh 4 and DNMT1 inh -1.
For O=C(Nc1cccc(S(=O)(=O)N2CCCCC2)c1)c1cc(=O)[nH]c2ccccc12 the results were LMPTP block -1, STEP inh 0, SUMO1 PPI mod -1, Scp-1 inhibitor -10, CSN inh 4 and DNMT1 inh -10.
